Measurements taken from article PMC5116011 (The Journal of antibiotics, 2016).
Converted amounts (≈) assume the structure as drawn. Where two headings read alike, the source gives them in different places.

Tests used:
[1] = system: P. mirabilis ATCC 25933; assay: MIC, microbroth dilution in Mueller-Hinton broth; type: cell-based; conditions: Proteus mirabilis, ATCC25933, read-out: MIC PM
[2] = system: P. aeruginosa PA01; assay: MIC, microbroth dilution in Mueller-Hinton broth; type: cell-based, Pseudomonas aeruginosa; conditions: for MIC PA MH+BP/CCCP / MIC PA +: P. aeruginosa PA01; for MIC PA MH+BP/CCCP: MH broth with 30 µg/ml 2,2′-bipyridyl and 50 µg/ml CCCP; for MIC PA +: with clavulanic acid (6µg/ml); for MIC: Pseudomonas aeruginosa
[3] = system: E. coli BW25113 ΔampC derivative JW4111-2; type: cell-based, Escherichia coli; conditions: for MIC: Escherichia coli, BW25113, read-out: MIC ECΔampC −
[4] = system: E. coli BW25113; assay: MIC, microbroth dilution in Mueller-Hinton broth; type: cell-based, Escherichia coli; conditions: for MIC EC MH+BP/CCCP / MIC EC +: E. coli BW25113; for MIC EC MH+BP/CCCP: MH broth with 30 µg/ml 2,2′-bipyridyl and 50 µg/ml CCCP; for MIC EC +: with clavulanic acid (6µg/ml); for MIC: Escherichia coli, BW25113, read-out: MIC EC, E. coli BW25113, Mueller-Hinton broth (Table 2)
[5] = system: B. subtilis ATCC23857; assay: MIC, microbroth dilution in Mueller-Hinton broth; type: cell-based; conditions: Bacillus subtilis, ATCC23857, read-out: MIC BS
How it was run: (§1)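 CLSI broth microdilution in cation-adjusted Mueller-Hinton broth. Inocula were grown from MH agar colonies in MH broth, with a final inoculum of 10^5 CFU/ml. Test compound final range was 200–0.2 µg/ml, incubated 37°C for 18–20 h. MIC was the lowest concentration preventing visible growth. Runs were at least duplicate, and the mean MIC was reported.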

[6] = system: S. aureus NRS 70 (MRSA); assay: MIC, microbroth dilution in Mueller-Hinton broth; type: cell-based; conditions: Staphylococcus aureus, MRSA|NRS70, read-out: MIC MRSA
How it was run: as §1

[7] = system: S. pneumoniae R6; assay: MIC, microbroth dilution in Mueller-Hinton broth; type: cell-based; conditions: Streptococcus pneumoniae, R6, read-out: MIC SP
How it was run: as §1

[8] = system: P. vulgaris ATCC 33420; assay: MIC, microbroth dilution in Mueller-Hinton broth; type: cell-based; conditions: Proteus vulgaris, ATCC33420, read-out: MIC PV
[9] = system: E. coli ATCC 35218 (Low-level TEM-1); assay: MIC with and without clavulanic acid; type: cell-based; conditions: for MIC ATCC 35218 (Low-level TEM-1) + CLV: with clavulanic acid (6 µg/ml)
How it was run: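 Mueller-Hinton broth microdilution per CLSI, run in parallel without and with the β-lactamase inhibitor clavulanic acid (6 µg/ml). MH-broth-grown inoculum was at 10^5 CFU/ml final, with test compound at 200–0.2 µg/ml final. Incubation was 37°C, 18–20 h, and the visible-growth endpoint was read. At least duplicate determinations; the mean MIC was reported.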

[10] = system: S. aureus -ATCC29213 (MSSA); assay: MIC, microbroth dilution in Mueller-Hinton broth; type: cell-based; conditions: Staphylococcus aureus, read-out: MIC MSSA
How it was run: as §1

[11] = system: S. pyogenes ATCC700294; assay: MIC, microbroth dilution in Mueller-Hinton broth; type: cell-based; conditions: Streptococcus pyogenes, ATCC700294, read-out: MIC SPy
How it was run: as §1

[12] = system: E. faecalis ATCC33186; assay: MIC, microbroth dilution in Mueller-Hinton broth; type: cell-based; conditions: Enterococcus faecalis, ATCC33186, read-out: MIC EF
How it was run: as §1

[13] = system: E. coli BW25113 ΔtolC derivative JW5503-1; assay: MIC, microbroth dilution in Mueller-Hinton broth; type: cell-based, Escherichia coli; conditions: for MIC: Escherichia coli
[14] = system: B. anthracis sterne; assay: microbe, parasite or virus in culture; type: cell-based; conditions: Bacillus anthracis, read-out: MIC BA
[15] = Relative binding affinity; type: physicochemical
How it was run: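 Chelator:Fe(III) stoichiometry was found by the continuous variation method. The apparent iron constant came from the drop in 460 nm absorbance of the preformed test compound–Fe(III) complex as EDTA concentration was raised. pM was calculated as –log free [Fe3+].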

[16] = cited from earlier work
[17] = BW25113, read-out: MIC ECΔtolC MH
[18] = BW25113, read-out: MIC ECΔtolC MH+BP

| Compound | MIC [1] [µg/mL] | MIC PA MH+BP/CCCP [2] [µg/mL] | MIC PA + [2] [µg/mL] | MIC ([2]; PA01, read-out: MIC PA) [µg/mL] | MIC ([2]; PA01, read-out: MIC PA MH) [µg/mL] | MIC ([2]; PA01, read-out: MIC PA MH+BP) [µg/mL] | MIC ([2]; PA01, read-out: MIC PA MH+CCCP) [µg/mL] | MIC [3] [µg/mL] | MIC ECΔampC + [3] [µg/mL] | MIC EC MH+BP/CCCP [4] [µg/mL] | MIC EC + [4] [µg/mL] | MIC [4] [µg/mL] | MIC [5] [µg/mL] | MIC [6] [µg/mL] | MIC [7] [µg/mL] | MIC [8] [µg/mL] | MIC ATCC 35218 (Low-level TEM-1) + CLV [9] [µg/mL] | MIC [10] [µg/mL] | MIC [11] [µg/mL] | MIC [12] [µg/mL] | also measured |
| --- | --- | --- | --- | --- | --- | --- | --- | --- | --- | --- | --- | --- | --- | --- | --- | --- | --- | --- | --- | --- | --- |
| CC1(C)SC2C(NC(=O)C(NC(=O)C3=C(O)C(Cc4ccccc4)NC3=O)c3ccccc3)C(=O)N2C1C(=O)O (centres unmarked) [Compound 2781] | 3.13 (≈ 5.54 µM) | 1.56 (≈ 2.76 µM) | 3.13 | 12.5 (≈ 22.1 µM) | 12.5 (≈ 22.1 µM) | 6.25 (≈ 11.1 µM) | 3.13 (≈ 5.54 µM) | 6.25 (≈ 11.1 µM) | 3.13 | 3.13 (≈ 5.54 µM) | 6.25 | 100 (≈ 177 µM) | 0.78 (≈ 1.38 µM) | 25 (≈ 44.3 µM) | < 0.2 | 6.25 (≈ 11.1 µM) | 25 | < 0.2 | 0.39 (≈ 0.691 µM) | 25 (≈ 44.3 µM) | MIC ([2]; PA01, read-out: MIC PA −): 12.5 µg/mL (≈ 22.1 µM); MIC ([9]; Escherichia coli, ATCC35218, read-out: MIC ATCC 35218 (Low-level TEM-1) - CLV): > 200 µg/mL; MIC ([13]; BW25113, read-out: MIC ECΔtolC): 3.13 µg/mL (≈ 5.54 µM); MIC [13, 17]: 3.13 µg/mL (≈ 5.54 µM); MIC [13, 18]: 3.13 µg/mL (≈ 5.54 µM); MIC ECΔtolC MH+BP/CCCP [13]: 1.56 µg/mL (≈ 2.76 µM); MIC ECΔtolC MH+CCCP [13]: 1.56 µg/mL (≈ 2.76 µM); MIC [14]: 3.13 µg/mL (≈ 5.54 µM) |
| CC1(C)SC2C(NC(=O)C(NC(=O)C3=C(O)C(Cc4ccc(F)cc4)NC3=O)c3ccccc3)C(=O)N2C1C(=O)O (centres unmarked) [Compound 2782] | 12.5 (≈ 21.5 µM) | 12.5 (≈ 21.5 µM) | 12.5 | 25 (≈ 42.9 µM) | 25 (≈ 42.9 µM) | 25 (≈ 42.9 µM) | 12.5 (≈ 21.5 µM) | 6.25 (≈ 10.7 µM) | 3.13 | 3.13 (≈ 5.37 µM) | 3.13 | 25 (≈ 42.9 µM) | 1.56 (≈ 2.68 µM) | 12.5 (≈ 21.5 µM) | 0.39 (≈ 0.669 µM) | 12.5 (≈ 21.5 µM) | 25 | 0.39 (≈ 0.669 µM) | 0.78 (≈ 1.34 µM) | 6.25 (≈ 10.7 µM) | MIC ([13]; BW25113, read-out: MIC ECΔtolC): 1.56 µg/mL (≈ 2.68 µM); MIC [13, 17]: 1.56 µg/mL (≈ 2.68 µM); MIC [13, 18]: 3.13 µg/mL (≈ 5.37 µM); MIC ECΔtolC MH+BP/CCCP [13]: 1.56 µg/mL (≈ 2.68 µM); MIC ECΔtolC MH+CCCP [13]: 1.56 µg/mL (≈ 2.68 µM); MIC [14]: 3.13 µg/mL (≈ 5.37 µM) |
| CC1(C)SC2C(NC(=O)C(NC(=O)C3=C(O)C(Cc4ccsc4)NC3=O)c3ccccc3)C(=O)N2C1C(=O)O (centres unmarked) [Compound 2916] | 6.25 (≈ 11 µM) | 6.25 (≈ 11 µM) | 6.25 | 25 (≈ 43.8 µM) | 25 (≈ 43.8 µM) | 25 (≈ 43.8 µM) | 12.5 (≈ 21.9 µM) | 6.25 (≈ 11 µM) | 3.13 | 12.5 (≈ 21.9 µM) | 12.5 | 50 (≈ 87.6 µM) | 1.56 (≈ 2.73 µM) | 50 (≈ 87.6 µM) | < 0.2 | 6.25 (≈ 11 µM) | 25 | < 0.2 | 0.39 (≈ 0.683 µM) | 25 (≈ 43.8 µM) | pM (–log [Fe^3+]) ([15]; 10^−5 M total iron chelator and 10^−6 M total Fe^3+ at pH 7.4): 20.3; apparent binding constant (Kd, app) for iron (III) ([15]; EDTA competition, MeOH:Tris buffer, pH 7.4 (98:2), 3:1 complex): 0.55 × 10^−29 M^3; MIC ([13]; BW25113, read-out: MIC ECΔtolC): 1.56 µg/mL (≈ 2.73 µM); MIC [13, 17]: 1.56 µg/mL (≈ 2.73 µM); MIC [13, 18]: 1.56 µg/mL (≈ 2.73 µM); MIC ECΔtolC MH+BP/CCCP [13]: 0.78 µg/mL (≈ 1.37 µM); MIC ECΔtolC MH+CCCP [13]: 0.78 µg/mL (≈ 1.37 µM); MIC [14]: 1.56 µg/mL (≈ 2.73 µM) |
| O=C(N[C@H]1COC(=O)[C@@H](NC(=O)c2cccc(O)c2O)COC(=O)[C@@H](NC(=O)c2cccc(O)c2O)COC1=O)c1cccc(O)c1O [enterobactin] | – | – | – | – | – | – | – | – | – | – | – | – | – | – | – | – | – | – | – | – | pM ([16]; E. coli enterobactin, ref [42]): 35.6 |
| CN1[C@@H]([C@H]2CSC(c3ccccc3O)=N2)SC[C@H]1C(=O)O [pyochelin] | – | – | – | – | – | – | – | – | – | – | – | – | – | – | – | – | – | – | – | – | pM ([16]; pyochelin, ref [43], [44]): 6; Kd ([16]; read-out: Kd for iron, pyochelin, ref [43], [44]): 10 µM |
| pyoverdin | – | – | – | – | – | – | – | – | – | – | – | – | – | – | – | – | – | – | – | – | pM ([16]; P. aeruginosa pyoverdin, ref [45], [46]): 27 |
